# According to paper PMC9310269 (Journal for Immunotherapy of Cancer, 2022):
# System: MC38-hPD-L1 tumors
# Test: MC38-hPD-L1 tumor model in humanized PD-1 mice
# Assay type: in vivo, mouse
# Conditions: 10 mg/kg i.p.; p<0.001
# Outline: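 Male C57BL/6N humanized PD-1 mice receive 1×10^6 MC38-hPD-L1 cells s.c. in the right flank. At day 12 (~60 mm3) they are randomized into 3 groups (N=6). Dosing is 10 mg/kg i.p. daily for 10 doses, or atezolizumab 10 mg/kg i.p. three times weekly, both over days 12–22. Tumour (X2Y0.5, caliper) and body weight are measured every 3 days. At day 30, tumours are enzymatically digested and analysed by flow cytometry.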
substance,measurement,value
atezolizumab: clinically relevant anti-PD-L1 antibody control in vivo,tumor growth inhibition,significant
